Bioassay records as filed in PubChem.
A selection: hits, their analogues and other compounds. The true share with any hit is near 2.4%.
IMP-1 inh = blocks Pseudomonas aeruginosa IMP-1 metallo-beta-lactamase; 0.45% of 290,000 active; purified IMP-1, nitrocefin hydrolysis, epi-absorbance fluorescence; AID 1556; inhibition, % at 5.6 µM;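 active means inhibition above the mean plus 3 SD of all compounds in the same screening run, cut at about 4.5% in these data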;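 further: 0% = IMP-1 with DMSO and 100% = DMSO wells lacking enzyme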
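System: Purified IMP-1 | Read-out basis: Percent enzyme inhibition | Controls: IMP-1 with DMSO as 0%, enzyme-free DMSO as 100% | Replicates: One well per compound | Doses: 5.6 µM nominal single concentration | Detection: Epi-absorbance fluorescence, 480 nm excitation, 530 nm emission | Incubation: 25 °C, 15 min preincubation, 25 min reaction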
sPLA2-III inh = Inhibits HGIII-sPLA2 liposome hydrolysis, primary screen; Q9NZ20; QFRET BODIPY PC-A2 liposome hydrolysis, fluorescence; inhibition, % at 12.2 µM; 0.56% of 370,000 active;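 active means inhibition above mean plus 3 SD of compounds lying within the high and low control bounds, cut at about 19% in these data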;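 further: 0% = median of test compound wells and 100% = no enzyme DMSO wells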
Target sequence (Q9NZ20 whole entry, looked up): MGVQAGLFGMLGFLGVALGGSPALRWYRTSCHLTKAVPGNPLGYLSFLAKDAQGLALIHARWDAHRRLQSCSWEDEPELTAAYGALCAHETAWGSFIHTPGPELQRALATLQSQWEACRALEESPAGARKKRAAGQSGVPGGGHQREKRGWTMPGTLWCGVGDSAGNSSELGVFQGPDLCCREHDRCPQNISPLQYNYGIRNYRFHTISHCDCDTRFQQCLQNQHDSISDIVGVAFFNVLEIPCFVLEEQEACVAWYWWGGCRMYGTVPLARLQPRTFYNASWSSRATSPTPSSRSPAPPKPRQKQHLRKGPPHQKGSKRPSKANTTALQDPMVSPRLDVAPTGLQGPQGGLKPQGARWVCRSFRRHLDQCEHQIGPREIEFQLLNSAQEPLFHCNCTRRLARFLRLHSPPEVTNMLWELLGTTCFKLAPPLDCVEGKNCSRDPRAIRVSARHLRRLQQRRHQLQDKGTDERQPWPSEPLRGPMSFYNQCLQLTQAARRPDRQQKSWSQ
PfM18AAP inh = blocks P. falciparum M18 aspartyl aminopeptidase; 1.2% of 290,000 active; inhibition, % at 7.35 µM; recombinant PfM18AAP, H-Glu-NHMec fluorogenic cleavage;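 active means inhibition above the campaign mean inhibition over all tested compounds plus 3 SD, cut at about 28% in these data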;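 further: 0% = plate median of test compound wells and 100% = 2 mM ZnCl2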
VIM-2 inhibitor = blocks Pseudomonas aeruginosa VIM-2 metallo-beta-lactamase. AID 1527. 0.89% of 290,000 active. inhibition, % at 5.6 µM. purified VIM-2, nitrocefin hydrolysis, epi-absorbance fluorescence;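 active means inhibition above the mean of all tested compounds plus 3 SD, cutoff set per screening run, cut at about 7.5% in these data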;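 further: red hydrolysis product quenches plate fluorescence so inhibitors raise well fluorescence; 0% = enzyme with DMSO and 100% = DMSO without enzyme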
Numbers without * were called inactive; · = no result shown.

SMILES | IMP-1 inh | sPLA2-III inh | PfM18AAP inh | VIM-2 inhibitor
CCCCc1c(-c2ccccc2OC)ncn1Cc1ccc(Cl)cc1Cl | · | -4.4 | · | ·
COc1cc(NC(=O)c2cc3c(Cl)nc4ccccc4c3s2)cc(OC)c1OC | -2.1 | 5.5 | -10.0 | -2.3
Cc1nc2c(c(=O)c3ccccc3n2C)c(=O)n1C1CCCCCC1 | 1.0 | -3.0 | -4.7 | 3.0
O=c1[nH]c(=O)c2cc([N+](=O)[O-])cc([N+](=O)[O-])c2[nH]1 | -1.1 | 7.7 | 2.1 | 0.7
NC1=NC(c2cn(-c3ccccc3)nc2-c2cccs2)n2c(nc3ccccc32)N1 (stereo not given) | 4.9* | -13.7 | 1.7 | -1.1
COc1ccc(-c2n[nH]c(=S)n2Cc2ccccc2)cc1 | -2.2 | 13.4 | 13.6 | 9.2*
CCC[C@H]1[C@@H](OC(=O)NCCc2c[nH]c3ccccc23)CC[C@@]23CCCN2C(=O)CCC[C@@H]13 | · | -89.1 | · | ·
Cc1ccc(C)c(OCCCC(=O)Nc2ccc(N3CCOCC3)cc2)c1 | 6.3* | · | 16.6 | -3.6
CCOc1cc(/C=C2\SC(=O)N=C2N)ccc1O | -3.3 | -14.8 | 7.2 | -1.8
O=C(NCCCN1CCCCC1)c1ccc2c(c1)NC(=O)C(N1CCCCC1)S2 (stereo not given) | 5.2* | -1.2 | 12.0 | 0.4
COc1cc(/C=N/Nc2ccccc2)ccc1O | -1.4 | -5.1 | 19.1 | -0.7
CC(C)C1C(=O)N(Cc2cn(CCC3OCCCO3)nn2)CCS(=O)(=O)N1Cc1ccc(-c2ccc(Cl)c(Cl)c2)cc1 (stereo not given) | · | -33.0 | · | ·
CCOC(=O)[C@]12CCCC=C1N(Cc1ccc3c(c1)OCO3)C(=O)[C@H](CC(=O)N1CCN(C(=O)C3CC3)CC1)C2 | · | 0.9 | · | ·
CCCN1CCN(CCCNC(=O)CCNC(=O)Cn2ccc3ccccc3c2=O)CC1 | 5.4* | 0.0 | 0.5 | 0.7
COC(=O)c1ccc(NS(=O)(=O)c2ccccc2)o1 | 4.9* | -1.2 | 1.7 | -1.9
O=S1(=O)c2c(cccc2N2CC[C@@H](O)C2)O[C@@H]2CCN1C2 | · | 1.9 | · | ·
CC(C)OCCCNC(=O)c1cc2c(=O)n(C)c3ccccc3c2n1C | 0.2 | -1.3 | -11.8 | 10.4*
COc1cc(C(=O)OCCN2CCOCC2)ccc1O | -2.0 | 3.3 | 4.4 | -3.6
Cc1nc(NC2=NCN(CCCN3CCOCC3)CN2)nc2c(C)cccc12 | -0.7 | · | -1.4 | 8.7*
COc1ccc(/C=C2\C(=O)ON=C2c2ccccc2)cc1 | -1.5 | 1.6 | 23.6 | 0.7
CC1CCCCC1C(=O)N1CCC(Oc2cccnc2)CC1 (stereo not given) | · | 1.3 | · | ·
CCCCNc1nc2c(c(=O)[nH]c(=O)n2C)n1CCCc1ccccc1 | · | -7.1 | · | ·
Cc1ccc(NC(=S)NCCc2ccccc2)nc1 | -5.1 | -4.2 | 29.1* | -7.5
O=c1cc(-c2ccc(O)c(O)c2)oc2cc(O)cc(O)c12 | · | -10.3 | · | ·
Cc1cc(C)n(-c2cccc(Cl)c2C#N)n1 | -4.2 | 7.3 | -2.3 | 8.7*
SMILES | IMP-1 inh | sPLA2-III inh | PfM18AAP inh | VIM-2 inhibitor
CCN(CC)CCCN(Cc1cc2cc(OC)c(OC)cc2[nH]c1=O)C(=O)Nc1ccccc1 | -1.9 | 1.9 | 9.0 | 7.9*
O=C(Cc1ccc(-c2ccccc2)cc1)Nc1ccccn1 | 33.7* | -1.5 | -4.2 | -1.7
Cc1oc2c(cc(NS(=O)(=O)c3ccc(C(C)C)cc3)c3ccccc32)c1C(=O)O | 8.9* | -27.5 | 7.2 | 2.3
CCn1c(=O)c(CCC(=O)NCCN2CCOCC2)c(C)c2c(C)nn(-c3ccccc3)c21 | -1.6 | 7.8 | -2.4 | 9.6*
CCSc1nnc(NC(=O)c2cccs2)s1 | -1.6 | 7.0 | -6.5 | -2.6
CCOc1ccc(/C(O)=C2/C(=O)C(=O)N(c3ccccn3)C2c2ccc(F)cc2)c(C)c1 (stereo not given) | -3.6 | -1.5 | 4.5 | -1.2
Cc1nnc2c3ccccc3c(Cl)nn12 | -1.3 | 1.3 | -2.8 | 4.9
O=C(CCS(=O)(=O)c1ccc(Br)cc1)NCc1ccc(F)cc1 | 28.0* | -1.1 | -0.3 | -2.2
Cc1ccc(C)c(NC(=S)NNC(=O)c2sccc2C)c1 | -1.9 | 14.0 | -4.1 | -2.8
CCOC(=O)N1CCN(C(=S)NC(=O)c2cncc(Br)c2)CC1 | 5.4* | 13.3 | -7.2 | -5.8
Cc1ccc(C)c(NCC(=O)c2ccc(Cl)cc2)c1 | -3.3 | 1.1 | 28.4* | -2.1
CCOC(=O)N1CCN(c2c(-c3ccc(C(C)C)cc3)c(=O)c2=O)CC1 | 5.3* | -1.5 | -5.6 | 0.5
CCOC(CNC(=O)c1cccn2c(=O)c3cc(Cl)ccc3nc12)OCC | -1.6 | -6.6 | 9.7 | -2.5
O=C(COc1ccccc1/C=C1\SC(=O)NC1=O)Nc1ccccc1 | -4.3 | -34.7 | 9.6 | -4.3
CNCc1ccccc1Sc1cccc(O)c1 | -2.4 | 8.1 | -0.7 | -2.6
CCc1ccc(N(C(=O)C(F)(F)F)C(C(=O)NC2CCCCC2)c2ccncc2)cc1 (stereo not given) | -2.5 | 2.4 | 0.5 | -3.9
COC(=O)C(=O)/C=C(\O)c1ccc(C)cc1 | -0.4 | 27.0* | -10.3 | 2.7
COc1ccc(CN2C[C@@]3(O)CC[C@@H](O)[C@@H](OC)[C@@H]3[C@@]2(C)[C@H](O)CC=C(C)C)cc1 | · | 3.5 | · | ·
Cc1ccc(-c2nnc(SCC(=O)Nc3ccc(Oc4ccccc4)cc3)n2-c2ccc(Cl)cc2)cc1 | · | -0.2 | · | ·
CCOc1cc2c(C#N)c(N3CCNCC3)nc(N)c2c(N)n1 | -1.9 | -4.3 | 7.5 | 8.7*
COc1ccc(NC(=O)C(CCCCNC(=O)OC(C)(C)C)NC2(C(=O)NCCc3c[nH]c4ccccc34)CCCCC2)cc1 (stereo not given) | · | -95.6 | · | ·
CCC(CC)c1nnc(NC(=O)c2cc(C(=O)OC)cc([N+](=O)[O-])c2)s1 | -2.5 | -11.4 | 29.7* | -4.0
Cc1sc2ncnc(NCC(c3ccco3)N3CCCC3)c2c1C (stereo not given) | -0.6 | -3.0 | -8.8 | 10.6*
COc1ccc(/C=C/C(=O)NC(=S)NNC(=O)c2cccs2)cc1 | -5.1 | 7.9 | 2.4 | -4.4
CCCC/C=C1/[C@H](CC)N(C)C2=N[C@@H](c3ccccc3)CC(=O)N21 | · | 5.9 | · | ·
SMILES | IMP-1 inh | sPLA2-III inh | PfM18AAP inh | VIM-2 inhibitor
O=C1OCC(c2ccccc2)=C1c1ccc(S(=O)(=O)N2CCOCC2)s1 | 43.5* | -27.5 | 9.3 | -0.1
O=C(Nc1nc2c(Cl)cccc2s1)C1CC1 | -1.4 | 4.9 | 1.1 | -0.2
COc1ccc(OC)c(C2C(C(C)=O)=C(O)C(=O)N2Cc2cccnc2)c1 (stereo not given) | -1.5 | 0.3 | 9.7 | -0.4
Cc1cnc(NC(=O)Cc2ccc(C)c(C)c2)s1 | 8.7* | 0.5 | 1.6 | -4.0
Cc1sc(N)c(C(=O)c2ccccc2)c1C | -3.6 | 8.0 | 31.7* | -5.0
CCOc1cc2c(C#N)c(N3CCCCC3)nc(N)c2c(N)n1 | -0.5 | 2.4 | 1.1 | -2.3
CC(C)Cn1c(-c2ccc(F)cc2)n[nH]c1=S | -0.2 | 18.8 | 12.3 | 3.7
CCN(CC(=O)NCc1ccc(Cl)cc1)C(=O)CCc1ccccc1 | -0.9 | 8.0 | -5.9 | -2.2
CCc1nc2c(OCCc3cccc(OC)c3)cccn2c1N(C)C(=O)c1cccs1 | · | 2.6 | · | ·
